Data taken from ChEMBL document CHEMBL1153473 (Bioorg Med Chem Lett, 2009).

Columns and labels:
[1] = target: T1, Steroid 17-alpha-hydroxylase/17,20 lyase (Rattus norvegicus, UniProt P11715); assay: Selectivity index, ratio of IC50 for 17-alpha-hydroxylase activity of rat testicular microsomal P450-17alpha to IC50 for 17,20-lyase activity of rat testicular microsomal P450-17alpha
T1 sequence (P11715 whole entry): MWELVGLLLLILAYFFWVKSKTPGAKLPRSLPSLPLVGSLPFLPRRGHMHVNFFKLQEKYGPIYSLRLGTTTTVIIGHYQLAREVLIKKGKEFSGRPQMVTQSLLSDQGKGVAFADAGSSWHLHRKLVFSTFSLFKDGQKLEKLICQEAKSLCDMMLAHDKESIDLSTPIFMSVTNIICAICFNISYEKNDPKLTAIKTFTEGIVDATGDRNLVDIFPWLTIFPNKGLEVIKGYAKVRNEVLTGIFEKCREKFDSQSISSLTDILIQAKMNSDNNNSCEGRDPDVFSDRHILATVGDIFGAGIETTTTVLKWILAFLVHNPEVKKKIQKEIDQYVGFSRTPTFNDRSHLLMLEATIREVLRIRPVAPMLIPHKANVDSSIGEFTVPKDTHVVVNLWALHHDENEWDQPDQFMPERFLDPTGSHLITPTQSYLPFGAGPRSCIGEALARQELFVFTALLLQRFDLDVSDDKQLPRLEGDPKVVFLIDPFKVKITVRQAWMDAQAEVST

[2] = target: T1, Steroid 17-alpha-hydroxylase/17,20 lyase; assay: Inhibition of 17,20-lyase activity of rat testicular microsomal P450-17alpha
Outline: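 Lyase reaction: rat testicular microsomes (final 0.23 mg/mL), 50 mM sodium phosphate pH 7.4, NADPH-generating system, 1 µM radiolabelled 17α-hydroxyprogesterone substrate; inhibitor added in ethanol; 37 °C prewarm 5 min, then 30 min incubation. Ether-extracted, TLC in DCM/ethyl acetate 4:1, 3H counted per spot; no-inhibitor controls. IC50 from ≥5 concentrations, each in triplicate.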

[3] = target: T1, Steroid 17-alpha-hydroxylase/17,20 lyase; assay: Inhibition of 17-alpha-hydroxylase activity of rat testicular microsomal P450-17alpha
Outline: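 Rat testicular microsomes (final 0.16 mg/mL) in 50 mM sodium phosphate pH 7.4 with NADPH-generating system and 1.5 µM radiolabelled progesterone; inhibitor in ethanol; 5 min prewarm at 37 °C, 15 min reaction. Ether extraction, TLC (DCM/ethyl acetate 7:3), spots scintillation-counted for 3H; no-inhibitor controls. IC50 from ≥5 concentrations in triplicate, linear regression of inhibition versus log[I].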

Aromatase = target: T2, Aromatase (Homo sapiens, UniProt P11511); assay: Inhibition of aromatase
T2 sequence (P11511 whole entry): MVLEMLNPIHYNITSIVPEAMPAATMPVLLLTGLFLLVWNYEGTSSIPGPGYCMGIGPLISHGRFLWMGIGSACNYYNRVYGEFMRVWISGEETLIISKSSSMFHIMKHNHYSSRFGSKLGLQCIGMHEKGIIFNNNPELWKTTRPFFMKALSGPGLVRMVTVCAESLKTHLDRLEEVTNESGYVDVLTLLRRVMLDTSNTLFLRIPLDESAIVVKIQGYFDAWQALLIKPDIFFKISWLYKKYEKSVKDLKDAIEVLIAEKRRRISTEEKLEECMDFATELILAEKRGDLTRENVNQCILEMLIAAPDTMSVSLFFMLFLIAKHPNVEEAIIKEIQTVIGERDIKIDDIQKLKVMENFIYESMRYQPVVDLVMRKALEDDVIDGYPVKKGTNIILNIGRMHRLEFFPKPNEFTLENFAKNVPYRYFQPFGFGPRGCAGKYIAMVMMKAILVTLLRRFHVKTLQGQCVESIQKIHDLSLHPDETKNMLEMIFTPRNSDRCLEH

`CC(=O)N1CCN(c2ccc(OCC3COC(Cn4ccnc4)(c4ccc(Cl)cc4Cl)O3)cc2)CC1` (stereo not given) [KETOCONAZOLE] was tested, and the “Ratio IC50” value [1] was 2.3.

In the case of `O=S(=O)(Oc1ccc(Cn2ccnc2)cc1)c1ccc(I)cc1`, the IC50 [2] is reported as 65.1 nM, the IC50 [3] is reported as 10000 nM and the “Ratio IC50” value [1] is reported as 100.1.

`Fc1ccc(Cn2ccnc2)cc1` showed an IC50 (Aromatase) of 880 nM.

For `Cc1ccc(Cn2ccnc2)cc1`, the IC50 (Aromatase) was 24500 nM.

With `O=S(=O)(Oc1ccc(Cn2ccnc2)cc1)c1ccc(F)cc1` the IC50 [2] was 210 nM, the IC50 [3] was 15900 nM and the “Ratio IC50” value [1] was 75.9.

For `O=S(=O)(Oc1ccc(Cn2ccnc2)cc1)c1ccc(Br)cc1`, the IC50 [2] was 70.4 nM, the IC50 [3] was 4840 nM and the “Ratio IC50” value [1] was 34.6.

For `O=S(=O)(Oc1ccc(Cn2ccnc2)cc1)c1ccc(C(F)(F)F)cc1`, the IC50 [2] was 291 nM, the IC50 [3] was 64900 nM and the “Ratio IC50” value [1] was 223.8.

`Clc1ccc(Cn2ccnc2)cc1` gave an IC50 (Aromatase) of 70 nM.

With `COc1ccc(S(=O)(=O)Oc2ccc(Cn3ccnc3)cc2)cc1` the IC50 [2] was 101 nM, the IC50 [3] was 6000 nM and the “Ratio IC50” value [1] was 60.

With `Ic1ccc(Cn2ccnc2)cc1` the “Ratio IC50” value [1] was 6.4.

For `O=[N+]([O-])c1ccc(S(=O)(=O)Oc2ccc(Cn3ccnc3)cc2)cc1`, the IC50 [2] was 85 nM, the IC50 [3] was 6880 nM and the “Ratio IC50” value [1] was 80.9.

In the case of `O=S(=O)(Oc1ccc(Cn2ccnc2)cc1)c1ccc(Cl)cc1`, the IC50 [2] is reported as 98.7 nM, the IC50 [3] is reported as 6850 nM and the “Ratio IC50” value [1] is reported as 69.9.

In the case of `N#CC(C#N)=Cc1ccc(O)c(O)c1` [TYRPHOSTIN 23], the IC50 (Aromatase) is reported as 70600 nM.

With `Cc1ccc(S(=O)(=O)Oc2ccc(Cn3ccnc3)cc2)cc1` the IC50 [2] was 230 nM, the IC50 [3] was 25200 nM and the “Ratio IC50” value [1] was 109.4.
